# Published values from different studies.
# Each line is one published result; the experiments were not run side by side.
# Target: Serine/threonine-protein kinase PAK 2 (PAK2, Homo sapiens, UniProt Q13177)
Structure (SMILES),effect on,action,method,concentration,setting,quantity,result
N#Cc1ccc(NC(=O)Nc2ccccc2)cc1,cell-free assay,,competition with immobilised ligand,25 µM,,remaining binding,82%
COc1ccc2oc(-c3ccc4nc(N)oc4c3)c/c(=N\c3ccccc3NC(=O)CCN)c2c1,binding,,,1 µM,,remaining binding,98%
CO[C@@H]1[C@H](N(C)C(=O)c2ccccc2)C[C@H]2O[C@]1(C)n1c3ccccc3c3c4c(c5c6ccccc6n2c5c31)C(=O)NC4,enzyme activity,inhibitor,,1 µM,,inhibition,28%
Cc1cc(O)c(-c2ccc([C@@H](C)CN(C)C)cc2)c2c1[nH]c(=O)c1sccc12,cell-free assay,inhibitor,,0.1 µM,lysate,inhibition,-5.59%
C#Cc1cnc(Nc2ccnc(CO)c2)nc1Nc1ccccc1S(C)(=O)=NC#N (stereo not shown),cell-free assay,,,1 µM,,remaining signal,48%
C[C@H]1CC[C@H](n2c3cnccc3c3cnc(Nc4ccc5c(n4)CCN(C(=O)CO)C5)nc32)CC1,cell-free assay,,,1 µM,,remaining signal,76%
C=CC(=O)N1CCC([C@@H]2CCNc3c(C(N)=O)c(-c4ccc(Oc5ccccc5)cc4)nn32)CC1,enzyme activity,inhibitor,,1 µM,,inhibition,23%
CN1CCN(C(=O)c2ccc(NC(=O)Nc3ccc(N(C)c4ccnc(Nc5ccc(CS(C)(=O)=O)cc5)n4)cc3)cc2)CC1,binding,,,1 µM,,remaining binding,50%
C1=C/COCc2cc(ccc2OCCN2CCCC2)Nc2nccc(n2)-c2cccc(c2)COC/1,binding,,,0.1 µM,,remaining binding,94%
CCCCC(=O)Nc1ccc(-c2ccc3ncn(CCC)c(=O)c3c2)cn1,binding,,competition with immobilised ligand,0.5 µM,,remaining binding,91%
